Activity calls are given as the source filed them. The calls are words filed in the database; no cut-off is given here.
Key:
Mus musculus [1] = experiment: Neurotoxicity in CF1 albino mouse assessed as motor impairment at 30 mg/kg, ip after 4 hrs; assay type: toxicity, organism-based; parameters: dose 30 mg/kg, route intraperitoneal; settings: in vivo
Rattus norvegicus [2] = experiment: Anticonvulsant activity in Sprague-Dawley rat assessed as inhibition of maximal electroshock-induced seizures at 30 mg/kg, po after 4 hrs
Mus musculus [3] = experiment: Neurotoxicity in CF1 albino mouse assessed as motor impairment at 30 mg/kg, ip after 0.5 hrs; assay type: toxicity, organism-based; parameters: dose 30 mg/kg, route intraperitoneal; settings: in vivo
Rattus norvegicus [4] = experiment: Anticonvulsant activity in Sprague-Dawley rat assessed as inhibition of maximal electroshock-induced seizures at 30 mg/kg, po after 15 mins
Mus musculus [5] = experiment: Teratogenic effect in SWV mouse assessed as live fetuses at 141 mg/kg, ip administered on morning of day 8 of gestation; assay type: toxicity, organism-based; parameters: dose 141 mg/kg, route intraperitoneal; settings: in vivo
Method in brief: (§1)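 Two-month-old nulligravid SWV females were mated overnight and checked for vaginal plugs the next morning; gestation onset was set at 10 p.m. the previous night. On gestation day 8.5, each dam received a single ip injection (0.55-2.7 mmol/kg range) or vehicle (25% aqueous Cremophor EL) at 10 μL/g body weight. Litters were scored for implants, resorptions, live and dead fetuses, and fetuses with neural tube defects.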

Mus musculus [6] = experiment: Teratogenic effect in SWV mouse assessed as fetuses with neural tube deffects at 282 mg/kg, ip administered on morning of day 8 of gestation; assay type: toxicity, organism-based; parameters: dose 282 mg/kg, route intraperitoneal; settings: in vivo; method in brief: as §1
Mus musculus [7] = experiment: Anticonvulsant activity in CF1 albino mouse assessed as inhibition of maximal electroshock-induced seizures at 300 mg/kg, ip after 4 hrs; assay type: functional, organism-based; parameters: dose 300 mg/kg
Method in brief: (§2)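 Test compounds suspended in 0.5% methylcellulose and given ip to adult male CF no. 1 albino mice (18-25 g) at 0.01 mL/g body weight before maximal electroshock challenge.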

Rattus norvegicus [8] = experiment: Anticonvulsant activity in Sprague-Dawley rat assessed as inhibition of maximal electroshock-induced seizures at 30 mg/kg, po after 30 mins
Mus musculus [9] = experiment: Anticonvulsant activity in CF1 albino mouse assessed as inhibition of subcutaneous pentylenetetrazole-induced seizures at 100 mg/kg, ip after 0.5 hrs; assay type: functional, organism-based; parameters: dose 100 mg/kg
Method in brief: (§3)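 Adult male CF no. 1 albino mice (18-25 g) dosed ip with compound suspended in 0.5% methylcellulose (0.01 mL/g). Convulsant: pentylenetetrazol dissolved in 0.9% saline as a 0.85% solution for mice, given subcutaneously.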

Mus musculus [10] = experiment: Anticonvulsant activity in CF1 albino mouse assessed as inhibition of subcutaneous pentylenetetrazole-induced seizures at 300 mg/kg, ip after 4 hrs; assay type: functional, organism-based; parameters: dose 300 mg/kg; method in brief: as §3
Mus musculus [11] = experiment: Anticonvulsant activity in CF1 albino mouse assessed as inhibition of maximal electroshock-induced seizures at 300 mg/kg, ip after 0.5 hrs; assay type: functional, organism-based; parameters: dose 300 mg/kg; method in brief: as §2
Mus musculus [12] = experiment: Anticonvulsant activity in CF1 albino mouse assessed as inhibition of subcutaneous pentylenetetrazole-induced seizures at 100 mg/kg, ip after 4 hrs; assay type: functional, organism-based; parameters: dose 100 mg/kg; method in brief: as §3
Mus musculus [13] = experiment: Teratogenic effect in SWV mouse assessed as resorptions at 282 mg/kg, ip administered on morning of day 8 of gestation; assay type: toxicity, organism-based; parameters: dose 282 mg/kg, route intraperitoneal; settings: in vivo
Method in brief: (§4)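 SWV inbred mice: two-month-old nulligravid females mated overnight with males and checked for vaginal plugs next morning; gestation onset taken as 10 p.m. the previous night. On gestation day 8.5 each dam got one ip injection, 0.55–2.7 mmol/kg, in 25% aqueous Cremophor EL (vehicle controls dosed alike), 10 μL/g body weight. Litters and implants tallied; resorptions and live fetuses reported as counts with percentages.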

Mus musculus [14] = experiment: Anticonvulsant activity in CF1 albino mouse assessed as inhibition of subcutaneous pentylenetetrazole-induced seizures at 30 mg/kg, ip after 4 hrs; assay type: functional, organism-based; parameters: dose 30 mg/kg; method in brief: as §3
Mus musculus [15] = experiment: Anticonvulsant activity in CF1 albino mouse assessed as inhibition of subcutaneous pentylenetetrazole-induced seizures at 30 mg/kg, ip after 0.5 hrs; assay type: functional, organism-based; parameters: dose 30 mg/kg; method in brief: as §3
Mus musculus [16] = experiment: Anticonvulsant activity in CF1 albino mouse assessed as inhibition of subcutaneous pentylenetetrazole-induced seizures at 300 mg/kg, ip after 0.5 hrs; assay type: functional, organism-based; parameters: dose 300 mg/kg; method in brief: as §3
Mus musculus [17] = experiment: Teratogenic effect in SWV mouse assessed as resorptions at 141 mg/kg, ip administered on morning of day 8 of gestation; assay type: toxicity, organism-based; parameters: dose 141 mg/kg, route intraperitoneal; settings: in vivo; method in brief: as §4
Mus musculus [18] = experiment: Teratogenic effect in SWV mouse assessed as fetuses with neural tube deffects at 141 mg/kg, ip administered on morning of day 8 of gestation; assay type: toxicity, organism-based; parameters: dose 141 mg/kg, route intraperitoneal; settings: in vivo; method in brief: as §1
Mus musculus [19] = experiment: Teratogenic effect in SWV mouse assessed as live fetuses at 282 mg/kg, ip administered on morning of day 8 of gestation; assay type: toxicity, organism-based; parameters: dose 282 mg/kg, route intraperitoneal; settings: in vivo; method in brief: as §1
Mus musculus [20] = experiment: Neurotoxicity in CF1 albino mouse assessed as motor impairment at 300 mg/kg, ip after 4 hrs; assay type: toxicity, organism-based; parameters: dose 300 mg/kg, route intraperitoneal; settings: in vivo
Mus musculus [21] = experiment: Neurotoxicity in CF1 albino mouse assessed as motor impairment at 100 mg/kg, ip after 4 hrs; assay type: toxicity, organism-based; parameters: dose 100 mg/kg, route intraperitoneal; settings: in vivo
Mus musculus [22] = experiment: Anticonvulsant activity in CF1 albino mouse assessed as inhibition of maximal electroshock-induced seizures at 30 mg/kg, ip after 4 hrs; assay type: functional, organism-based; parameters: dose 30 mg/kg; method in brief: as §2
Mus musculus [23] = experiment: Anticonvulsant activity in CF1 albino mouse assessed as inhibition of maximal electroshock-induced seizures at 30 mg/kg, ip after 0.5 hrs; assay type: functional, organism-based; parameters: dose 30 mg/kg; method in brief: as §2
Rattus norvegicus [24] = experiment: Anticonvulsant activity in po dosed rat assessed as inhibition of maximal electroshock-induced seizures
Mus musculus [25] = experiment: Anticonvulsant activity in CF1 albino mouse assessed as inhibition of maximal electroshock-induced seizures at 100 mg/kg, ip after 0.5 hrs; assay type: functional, organism-based; parameters: dose 100 mg/kg; method in brief: as §2
Mus musculus [26] = experiment: Teratogenic effect in SWV mouse assessed as fetuses with neural tube deffects at 279 mg/kg, ip administered on morning of day 8 of gestation; assay type: toxicity, organism-based; parameters: dose 279 mg/kg, route intraperitoneal; settings: in vivo; method in brief: as §1
Mus musculus [27] = experiment: Teratogenic effect in SWV mouse assessed as live fetuses at 462 mg/kg, ip administered on morning of day 8 of gestation; assay type: toxicity, organism-based; parameters: dose 462 mg/kg, route intraperitoneal; settings: in vivo; method in brief: as §4
Mus musculus [28] = experiment: Teratogenic effect in SWV mouse assessed as resorptions at 279 mg/kg, ip administered on morning of day 8 of gestation; assay type: toxicity, organism-based; parameters: dose 279 mg/kg, route intraperitoneal; settings: in vivo; method in brief: as §4
Rattus norvegicus [29] = experiment: Anticonvulsant activity in Sprague-Dawley rat assessed as inhibition of maximal electroshock-induced seizures at 30 mg/kg, po after 2 hrs
Mus musculus [30] = experiment: Anticonvulsant activity in CF1 albino mouse assessed as inhibition of maximal electroshock-induced seizures at 100 mg/kg, ip after 4 hrs; assay type: functional, organism-based; parameters: dose 100 mg/kg; method in brief: as §2
Rattus norvegicus [31] = experiment: Neurotoxicity in Sprague-Dawley rat assessed as motor impairment at 30 mg/kg, po after 0.25 to 4 hrs; settings: in vivo
Rattus norvegicus [32] = experiment: Anticonvulsant activity in Sprague-Dawley rat assessed as inhibition of maximal electroshock-induced seizures at 30 mg/kg, po after 1 hr
Mus musculus [33] = experiment: Teratogenic effect in SWV mouse assessed as resorptions at 462 mg/kg, ip administered on morning of day 8 of gestation; assay type: toxicity, organism-based; parameters: dose 462 mg/kg, route intraperitoneal; settings: in vivo; method in brief: as §4
Mus musculus [34] = experiment: Teratogenic effect in SWV mouse assessed as fetuses with neural tube deffects at 462 mg/kg, ip administered on morning of day 8 of gestation; assay type: toxicity, organism-based; parameters: dose 462 mg/kg, route intraperitoneal; settings: in vivo; method in brief: as §1
Rattus norvegicus [35] = species: Rattus norvegicus; experiment: Protective index, ratio of TD50 for rat to ED50 for maximal electroshock-induced rat seizure model
Mus musculus [36] = experiment: Teratogenic effect in SWV mouse assessed as live fetuses at 279 mg/kg, ip administered on morning of day 8 of gestation; assay type: toxicity, organism-based; parameters: dose 279 mg/kg, route intraperitoneal; settings: in vivo; method in brief: as §1

Structure (SMILES) | Activity (Mus musculus [1]) | Activity (Rattus norvegicus [2]) | Activity (Mus musculus [5]) [%] | Activity (Mus musculus [7]) | Activity (Mus musculus [9]) | Activity (Mus musculus [10]) | Activity (Mus musculus [11]) | Activity (Mus musculus [12]) | Activity (Mus musculus [14]) | Activity (Mus musculus [15]) | Activity (Mus musculus [16]) | Activity (Mus musculus [17]) [%] | Activity (Mus musculus [20]) | Activity (Mus musculus [21]) | Activity (Mus musculus [22]) | Activity (Mus musculus [23]) | ED50 (Rattus norvegicus [24]) [mg/kg] | other results
CC(C)(C)C(=O)Nc1ccc(S(N)(=O)=O)cc1 | Non-toxic | Active | 93.3 | Active | inactive | inactive | Active | inactive | inactive | inactive | inactive | 7.5 | Non-toxic | Non-toxic | inactive | inactive | 42.2 | Activity (Mus musculus [3]): Non-toxic; Activity (Rattus norvegicus [4]): inactive; Activity (Mus musculus [6]): 2.7%; Activity (Rattus norvegicus [8]): inactive; Activity (Mus musculus [13]): 8.9%; Activity (Mus musculus [18]): 3.7%; Activity (Mus musculus [19]): 91.1%
CCC(C)C(=O)Nc1ccc(S(N)(=O)=O)cc1 (stereo not drawn) | Non-toxic | Active | 91.8 | Active | inactive | inactive | Active | inactive | inactive | inactive | inactive | 8.2 | Non-toxic | Non-toxic | Active | Active | 7.6 | Activity (Mus musculus [25]): Active; Activity (Mus musculus [26]): 4.4%; Activity (Mus musculus [27]): 50.9%; Activity (Mus musculus [28]): 8.8%; Activity (Rattus norvegicus [29]): Active; Activity (Mus musculus [30]): Active; Activity (Rattus norvegicus [31]): Non-toxic; Activity (Rattus norvegicus [32]): Active; Activity (Mus musculus [33]): 49.1%; Activity (Mus musculus [34]): 25.4%; Ratio TD50/ED50 (Rattus norvegicus [35]): >65.7; Activity (Mus musculus [36]): 91.2%
